pIC50: −log10 of the molar value.
How the values were obtained:
[1] = test system: Staphylococcus aureus; assay: Antibacterial activity against Staphylococcus aureus NCTC 4163 assessed as bacterial growth inhibition measured after 18 hrs by two-fold serial microdilution method; type: functional
Outline: (§1)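 Two-fold serial broth microdilution in MH II medium following modified CLSI procedures. Compounds were dissolved in DMSO and diluted in medium to at most 1% solvent, tested from 0.03125 to 512 μg/ml. Final inoculum 10^6 CFU/ml. MIC was taken as the lowest concentration with no visible growth after 18 h at 35 °C.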

[2] = test system: Klebsiella pneumoniae; assay: Antibacterial activity against Klebsiella pneumoniae ATCC 10031 assessed as bacterial growth inhibition measured after 18 hrs by two-fold serial microdilution method; type: functional; outline: as §1
[3] = test system: Staphylococcus epidermidis; assay: Antibacterial activity against Staphylococcus epidermidis ATCC 12228 assessed as bacterial growth inhibition measured after 18 hrs by two-fold serial microdilution method; type: functional; outline: as §1
[4] = test system: Mycobacterium tuberculosis; assay: Antitubercular activity against Mycobacterium tuberculosis Spec.192 assessed as inhibition of microbial growth by classical test tube method; type: functional
Outline: (§2)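 Classical test-tube serial dilution in Youmans' modified Proskauer–Beck liquid medium with 10% bovine serum. Inoculum came from 14-day-old cultures. Compounds were given as DMSO solutions (stock 10 mg/ml), diluted geometrically in medium to 3.1–100 µg/ml, and incubated at 37 °C. MIC is the minimum concentration inhibiting growth relative to a no-compound control.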

[5] = test system: Proteus vulgaris; assay: Antibacterial activity against Proteus vulgaris NCTC 4635 assessed as bacterial growth inhibition measured after 18 hrs by two-fold serial microdilution method; type: functional; outline: as §1
[6] = test system: Staphylococcus epidermidis; assay: Antibacterial activity against Staphylococcus epidermidis ATCC 1457 assessed as bacterial growth inhibition measured after 18 hrs by two-fold serial microdilution method; type: functional; outline: as §1
[7] = test system: Staphylococcus epidermidis; assay: Antibacterial activity against Staphylococcus epidermidis ATCC 35984/RP62A assessed as bacterial growth inhibition measured after 18 hrs by two-fold serial microdilution method; type: functional; outline: as §1
[8] = test system: Pseudomonas aeruginosa; assay: Antibacterial activity against Pseudomonas aeruginosa NCTC 6749 assessed as bacterial growth inhibition measured after 18 hrs by two-fold serial microdilution method; type: functional; outline: as §1
[9] = test system: Escherichia coli; assay: Antibacterial activity against Escherichia coli ATCC 25922 assessed as bacterial growth inhibition measured after 18 hrs by two-fold serial microdilution method; type: functional; outline: as §1
[10] = test system: Mycobacterium tuberculosis; assay: Antitubercular activity against Mycobacterium tuberculosis H37Rv ATCC 25618 assessed as inhibition of microbial growth by classical test tube method; type: functional; outline: as §2
[11] = test system: Staphylococcus aureus; assay: Antibacterial activity against Staphylococcus aureus ATCC 6538 assessed as bacterial growth inhibition measured after 18 hrs by two-fold serial microdilution method; type: functional; outline: as §1
[12] = test system: Pseudomonas aeruginosa; assay: Antibacterial activity against Pseudomonas aeruginosa PAO1 assessed as bacterial growth inhibition measured after 18 hrs by two-fold serial microdilution method; type: functional; outline: as §1
[13] = test system: Mycolicibacterium fortuitum; assay: Antibacterial activity against Mycobacterium fortuitum assessed as inhibition of microbial growth incubated for 1 week by MABA method; type: functional; conditions: 168 h, time 1 weeks
Outline: (§3)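 Microplate Alamar Blue assay using two-fold serial microdilution in Middlebrook 7H9 broth with 10% OADC, compounds 0.125–512 µg/ml from DMSO stocks. Inoculum came from fresh LJ culture, was adjusted to McFarland 1 and diluted 1:20. Plates were incubated 1 week at 37 °C, Alamar blue was added and plates were re-incubated 24 h. MIC was the lowest concentration preventing the blue-to-pink change. Each plate carried growth and sterile controls.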

[14] = test system: V79; assay: Cytotoxicity against Chinese Hamster V79 cells assessed as reduction in cell viability at 100 uM measured after 72 hrs by MTT assay; type: cell-based, Cricetulus griseus; conditions: v79, 72 h
Outline: (§4)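 MTT viability assay on cells grown in DMEM with 10% heat-inactivated FBS, penicillin/streptomycin and 20 mM HEPES at 37 °C/5% CO2. Cells were seeded at 1×10^4 per well and allowed to adhere for 24 h, then the medium was refreshed. Compounds were added at 20–140 μM for 72 h at 37 °C, followed by MTT (0.5 mg/mL in serum-free medium) for 4 h. Untreated cells served as control. IC50 is the concentration giving 50% growth inhibition versus control.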

[15] = test system: V79; assay: Cytotoxicity against Chinese Hamster V79 cells assessed as reduction in cell viability measured after 72 hrs by MTT assay; type: cell-based; conditions: Cricetulus griseus, V79, 72 h; outline: as §4
[16] = test system: Mycobacterium intracellulare; assay: Antimycobacterial activity against Mycobacterium intracellulare assessed as inhibition of microbial growth incubated for 1 week by MABA method; type: functional; conditions: 168 h, time 1 weeks; outline: as §3
[17] = test system: Mycobacterium tuberculosis; assay: Antitubercular activity against Mycobacterium tuberculosis H37Rv ATCC 25618 assessed as inhibition of microbial growth incubated for 1 week by MABA method; type: functional; conditions: H37Rv ATCC 25618, 168 h, time 1 weeks
Outline: (§5)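 Microplate Alamar Blue assay in Middlebrook 7H9 broth with 10% OADC. Inoculum from fresh LJ culture was adjusted to McFarland 1 and diluted 1:20. DMSO stocks were two-fold serially diluted to final 0.125–512 µg/ml, with growth and sterile controls. Plates ran 1 week at 37 °C, then Alamar blue was added for 24 h. MIC is the lowest concentration preventing the blue-to-pink change.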

[18] = test system: Mycobacterium tuberculosis; assay: Antitubercular activity against Mycobacterium tuberculosis Spec.192 assessed as inhibition of microbial growth incubated for 1 week by MABA method; type: functional; conditions: Mycobacterium tuberculosis, 192, 168 h; time 1 weeks; outline: as §5
[19] = test system: Mycobacterium xenopi; assay: Antibacterial activity against Mycobacterium xenopi assessed as inhibition of microbial growth incubated for 1 week by MABA method; type: functional; conditions: 168 h, time 1 weeks; outline: as §3
[20] = test system: Mycobacterium scrofulaceum; assay: Antibacterial activity against Mycobacterium scrofulaceum assessed as inhibition of microbial growth incubated for 1 week by MABA method; type: functional; conditions: 168 h, time 1 weeks; outline: as §3
[21] = test system: Mycobacterium avium; assay: Antimycobacterial activity against Mycobacterium avium assessed as inhibition of microbial growth incubated for 1 week by MABA method; type: functional; conditions: 168 h, time 1 weeks; outline: as §5
[22] = test system: HaCaT; assay: Cytotoxicity against human HaCaT cells assessed as reduction in cell viability measured after 72 hrs by MTT assay; type: cell-based; outline: as §4
[23] = test system: HaCaT; assay: Cytotoxicity against human HaCaT cells assessed as reduction in cell viability at 100 uM measured after 72 hrs by MTT assay; type: cell-based; outline: as §4
[24] = test system: Mycobacterium kansasii; assay: Antibacterial activity against Mycobacterium kansasii assessed as inhibition of microbial growth incubated for 1 week by MABA method; type: functional; conditions: 168 h, time 1 weeks; outline: as §3
[25] = test system: Mycobacterium scrofulaceum; assay: Potency index, ratio of isoniazid MIC to test compound MIC for antibacterial activity against Mycobacterium scrofulaceum assessed as inhibition of microbial growth incubated for 1 week by MABA method; type: functional; conditions: time 1 weeks

Compound	MIC [1] [µg/mL]	MIC [2] [µg/mL]	MIC [3] [µg/mL]	MIC [4] [µg/mL]	MIC [5] [µg/mL]	MIC [6] [µg/mL]	MIC [7] [µg/mL]	MIC [8] [µg/mL]	MIC [9] [µg/mL]	MIC [10] [µg/mL]	MIC [11] [µg/mL]	MIC [12] [µg/mL]	MIC [13] [µg/mL]	MIC [16] [µg/mL]	MIC [17] [µg/mL]	MIC [18] [µg/mL]	MIC [19] [µg/mL]	MIC [20] [µg/mL]	MIC [21] [µg/mL]	MIC [24] [µg/mL]	other results
COc1ccc(NC(=S)Nc2ccccc2Cl)cc1	> 256	> 256	> 256	25	> 256	> 256	> 256	> 256	> 256	25	> 256	> 256									
COc1ccc(Nc2nnnn2-c2ccc(Br)cc2)cc1	> 256	> 256	> 256		> 256	> 256	> 256	> 256	> 256		> 256	> 256	> 512	256	16	16	512	256	> 512	512	Activity [14]: Non-Toxic; pIC50 [15]: 3.90; pIC50 [22]: 3.99; Activity [23]: Non-Toxic
COc1ccc(NC(=S)Nc2cccc(F)c2)cc1	> 256	> 256	> 256	100	> 256	> 256	> 256	> 256	> 256	50	> 256	> 256									
COc1ccc(Nc2nnnn2-c2cccc(F)c2)cc1	> 256	> 256	> 256		> 256	> 256	> 256	> 256	> 256		> 256	> 256	256	64	16	16	128	16	128	256	Activity [14]: Non-Toxic; pIC50 [15]: 3.91; Ratio [25]: 4; pIC50 [22]: 3.99; Activity [23]: Non-Toxic
COc1ccc(NC(=S)Nc2ccccc2F)cc1	> 256	> 256	> 256	50	> 256	> 256	> 256	> 256	> 256	50	> 256	> 256									
CC[C@@H](CO)NCCN[C@@H](CC)CO [ETHAMBUTOL]				< 3.1						< 3.1					2	2					
NNC(=O)c1ccncc1 [ISONIAZID]				6.25						6.25			128	64	0.125	0.125	64	64	32	32	
CO[C@H]1/C=C/O[C@@]2(C)Oc3c(C)c(O)c4c(O)c(c(/C=N/N5CCN(C)CC5)c(O)c4c3C2=O)NC(=O)/C(C)=C\C=C\[C@H](C)[C@H](O)[C@@H](C)[C@@H](O)[C@@H](C)[C@H](OC(C)=O)[C@@H]1C [RIFAMPIN]				< 3.1						< 3.1					1	1					
CN[C@@H]1[C@H](O[C@H]2[C@H](O[C@H]3[C@H](O)[C@@H](O)[C@H](N=C(N)N)[C@@H](O)[C@@H]3N=C(N)N)O[C@@H](C)[C@]2(O)C=O)O[C@@H](CO)[C@H](O)[C@H]1O [STREPTOMYCIN]				< 3.1						< 3.1					1	1					

— ChEMBL document CHEMBL4680121, “Development of (4-methoxyphenyl)-1H-tetrazol-5-amine regioisomers as a new class of selective antitubercular agents” (Eur J Med Chem, 2020)
